Most compounds without a hit are left out; they make up all but 2.6% or so of the library.
SENP8 block-1 – human SENP8 protease inhibitors, primary screen, biochemical, fluorescence, Nedd8 protein substrate, uHTS. recombinant SENP8. inhibition, % at 20 µM. 360,000 tested, 0.64% active; in the data active means inhibition mostly above about 40%, no sharp cut-off; inactive means mostly below about 27%
Target sequence (Q96LD8 whole entry, looked up): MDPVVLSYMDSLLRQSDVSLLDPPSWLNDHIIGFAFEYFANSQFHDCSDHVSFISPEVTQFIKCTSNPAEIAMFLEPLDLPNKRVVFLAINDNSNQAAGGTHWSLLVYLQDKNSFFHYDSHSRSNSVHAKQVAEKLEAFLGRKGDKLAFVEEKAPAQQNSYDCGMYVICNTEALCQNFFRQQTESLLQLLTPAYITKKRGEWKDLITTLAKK
SENP6 inh – SENP6 protease inhibitors, primary screen, biochemical, luminescence, uHTS | Sentrin-specific protease 6 (Homo sapiens), Q9GZR1 | Recombinant SENP6 catalytic domain, aminoluciferin luminescence | inhibition, % at 10 µM | 330,000 tested, 1.8% active | AID 2599, 2010;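 active means inhibition above about 50% at the single tested dose, limit read from the data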;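 further: plate controls were DMSO wells with enzyme for no effect and DMSO wells lacking enzyme for full effect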
SENP1 FRET inh – human SENP1 catalytic domain inhibitors, primary screen, biochemical, FRET, uHTS | recombinant SENP1 catalytic domain, CyPet-SUMO1-YPet FRET cleavage | inhibition, % at 10 µM | 360,000 tested, 0.21% active;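 active means inhibition at least 30% at 10 µM, raw YFP signal under a set limit, fluorescence ratio 0.5 to 1.5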;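 further: 0% = enzyme with DMSO and 100% = no enzyme wells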
Target sequence (Q9P0U3 419-644 limits assumed): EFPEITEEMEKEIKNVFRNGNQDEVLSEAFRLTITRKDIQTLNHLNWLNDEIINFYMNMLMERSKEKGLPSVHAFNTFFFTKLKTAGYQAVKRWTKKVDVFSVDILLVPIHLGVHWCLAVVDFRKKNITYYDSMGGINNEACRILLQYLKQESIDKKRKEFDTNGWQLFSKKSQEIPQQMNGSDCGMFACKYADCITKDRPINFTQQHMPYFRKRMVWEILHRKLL
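Material: hSENP1 catalytic domain, recombinant; medium: Tris pH 8 with BME, BSA, NP40 and catalase; compound: single concentration of 10 µM compound, 0.5% DMSO final; technique: FRET read of cyan and yellow fluorescence; timing: 50 min enzyme reaction, room temperature, light-protected; reagent: SFCypet-SUMO1-SFYpet substrate at 25 nM; control set: no-enzyme low, enzyme-DMSO high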
Platelet DG rel – inhibitors of platelet dense granule secretion, primary screen, cell-based, MLPCN, human platelets | inhibition, %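 (compounds screened at 7.5 µM in platelet-rich plasma)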 | human platelet-rich plasma, SFLLRN dense granule ATP release, luminescence | 300,000 tested, 0.22% active;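 active means mean replicate score, as percent of positive control, at or above 50; inconclusive means mean below 50 but at least one replicate at or above 50; inactive means mean and every replicate below 50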
SENP8 block-2 – SENP8 protease inhibitors, primary screen, biochemical, luminescence. purified SENP8, Z-RLRGG-aminoluciferin cleavage. inhibition, % at 10 µM. 330,000 tested, 1.2% active. AID 2540, 2010; in the data active means inhibition above about 50%
SENP7 inh – SENP7 protease inhibitors, primary screen, biochemical, luminescence, uHTS; Sentrin-specific protease 7 (Homo sapiens), Q9BQF6; recombinant SENP7, Z-RLRGG-aminoluciferin luminescence, 40 min; inhibition, % at 5 µM; 330,000 tested, 1.5% active; AID 434973, 2010;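 active means inhibition above about 50% at the single test dose, limit read from the data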;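 further: plate controls were DMSO with enzyme for no effect and no enzyme buffer wells for full effect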
SENP8 confirm – SENP8 protease inhibitors, retest, confirmation, biochemical, luminescence, single concentration. inhibition, % at 12.5 µM. shares compounds with SENP7 inh. AID 488912, 2010. 6,200 tested, 40% active. Recombinant SENP8, Z-RLRGG-aminoluciferin luminescence, 60 min;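 active means mean inhibition across replicates above about 50%, limit read from the data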
SENP6 confirm – SENP6 protease inhibitors, confirmation, biochemical, luminescence, single concentration; shares compounds with SENP7 inh; recombinant SENP6, Z-RLRGG-aminoluciferin luminescence; inhibition, % at 12.5 µM; 6,200 tested, 58% active; AID 488915, 2010
SENP7 conf – SENP7 protease inhibitors, retest, confirmation, biochemical, luminescence, single concentration; shares compounds with SENP7 inh; recombinant SENP7, Z-RLRGG-aminoluciferin luminescence, 40 min; inhibition, % at 12.5 µM; 6,200 tested, 69% active
Casp3 SENP sel – caspase-3 protease inhibitors, confirmation, selectivity assay for SENP inhibitor project, biochemical, single concentration; inhibition, % at 12.5 µM; purified caspase-3, Z-DEVD-aminoluciferin luminescence, 60 min; 6,200 tested, 60% active; shares compounds with SENP7 inh; AID 488918, 2010;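 active means mean inhibition above about 50%, limit read from the data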;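 further: plate controls were enzyme with DMSO for no effect and wells without caspase-3 for full effect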
Target sequence (P42574 28-227 limits assumed): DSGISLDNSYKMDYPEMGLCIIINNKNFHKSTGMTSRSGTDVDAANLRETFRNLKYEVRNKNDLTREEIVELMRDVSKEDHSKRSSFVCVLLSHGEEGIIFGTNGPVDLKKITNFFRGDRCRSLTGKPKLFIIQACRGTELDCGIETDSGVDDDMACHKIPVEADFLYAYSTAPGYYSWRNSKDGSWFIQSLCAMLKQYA
Luc interf – interferes with luciferase luminescence in SENP counter-screen | Pre-incubated SENP8/Z-RLRGG-aminoluciferin, luciferase luminescence interference | inhibition, % at 12.5 µM | shares compounds with SENP7 inh | 6,200 tested, 39% active;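 active means mean inhibition above about 50% when retested at one dose, limit read from the data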;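 further: plate controls were DMSO wells with completed reaction for no effect and substrate without enzyme for full effect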
An asterisk follows results filed as active; i = inactive; u = inconclusive; x = no result shown.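 How the source made its calls, unless noted: active means mean inhibition above about 50% in the one-dose retest (limit read from the data); inactive means the rest.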

SMILES	SENP8 block-1	SENP6 inh	SENP1 FRET inh	Platelet DG rel	SENP8 block-2	SENP7 inh	SENP8 confirm	SENP6 confirm	SENP7 conf	Casp3 SENP sel	Luc interf
COc1ccc(-n2nc3ccc(NS(C)(=O)=O)cc3n2)cc1Cl	i	71.5*	-14.6	x	51.2*	74.0*	-7.2	39.4	74.6*	55.2*	-1.8
O=C1/C(=C/Nc2ccc3c(c2)OCO3)CCc2ccccc21	-429.2	97.0*	8.5	u	97.9*	98.2*	-23.9	100.7*	103.8*	98.2*	85.1*
O=C(NCc1ccc(F)cc1)c1cc(C2CCCCN2C(=O)CCCc2ccccc2)on1 (stereo not given)	9.6	x	-0.2	x	x	x	x	x	x	x	x
COc1cccc(NC(=O)c2ccc3c(c2)CCCC3)c1	3.9	98.5*	-2.6	26.6	96.4*	100.0*	98.5*	99.0*	102.4*	96.6*	93.6*
COc1cc(S(=O)(=O)Nc2c(C)nn(C)c2C)ccc1NC(C)=O	0.3	-0.7	-0.2	-1.3	-5.2	10.7	x	x	x	x	x
Brc1ccc(-n2cnc(-c3ccccc3)c2)cc1	8.4	71.1*	-2.4	x	69.2*	79.3*	61.2*	62.0*	91.6*	58.9*	17.9
CCOc1ccc(/C=N/NC(=O)c2ccc(Cn3cc(Br)cn3)o2)cc1	-48.3	55.3*	-0.6	-5.4	2.5	8.3	22.1	16.6	57.0*	22.9	49.8
O=c1[nH]cnc(O)c1C(c1ccc([N+](=O)[O-])cc1)c1c(O)nc[nH]c1=O	1.4	1.9	0.0	-0.9	-3.5	-2.6	x	x	x	x	x
CN(Cc1ccccc1)C(=O)c1nc[nH]c1C(=O)N(C)Cc1ccccc1	13.4	2.0	3.4	x	-2.4	7.7	x	x	x	x	x
Cc1cccc(NCc2nc3ccccc3n2C)c1	15.3	50.3*	1.0	0.5	28.5	55.8*	41.6	42.2	79.2*	70.6*	56.0*
Cc1ccccc1-c1nnc(SCC(=O)NC2CCS(=O)(=O)C2)n1C (stereo not given)	23.9	0.3	0.1	x	0.8	6.8	x	x	x	x	x
Cc1occc1C(=O)Nc1ccc2c(c1)OCCO2	8.3	89.2*	-1.8	18.0	72.5*	84.3*	11.1	77.7*	95.0*	90.3*	76.1*
Cc1nc2ccc([N+](=O)[O-])cc2[nH]1	-5.7	-13.4	-0.2	-8.1	1.1	3.1	x	x	x	x	x
Oc1cc(NCCc2cccnc2)cc2cccnc12	-157.9	71.6*	1.5	x	48.4	39.5	14.3	49.4	14.1	88.1*	-3.5
O=C(O/N=C/C1=C(Cl)c2ccccc2CC1)c1ccc(F)cc1	-2.5	-14.9	3.6	-1.0	-10.6	64.0*	10.2	12.6	17.0	30.9	1.7
O=C(NC1CCCCC1)C(c1cccnc1)N(C(=O)c1csnn1)c1ccc(F)cc1 (stereo not given)	3.5	20.6	0.5	0.1	-13.2	-4.2	x	x	x	x	x
COc1ccc(C(=O)Nc2ccccc2C(=O)N/N=C/c2cccc3ccccc23)cc1	-30.0	59.9*	4.6	91.8*	3.6	62.6*	-10.7	22.2	41.7	45.0	2.1
Cc1ccc(-c2nnc(SCc3ccccc3F)o2)cc1	3.8	66.9*	2.5	-2.0	48.9	57.6*	61.1*	69.9*	87.1*	45.4	43.4
Cc1ccc(O)c(NC(=O)c2cc(-c3ccccc3Cl)on2)c1	13.2	25.4	1.7	2.6	0.1	62.7*	-1.4	8.9	11.6	10.7	2.7
Cc1nc(Cl)sc1C(=O)Nc1ccc(C(C)(C)C)cc1	13.8	-27.7	1.8	1.7	60.1*	61.8*	70.8*	64.3*	84.4*	51.1*	47.7
COc1ccccc1Cn1c(/C=C/c2ccccc2)nc2ccccc21	-324.1	11.2	3.1	-4.8	2.1	5.1	x	x	x	x	x
CC(=O)c1cccc(NC(=O)c2cnn3ccccc23)c1	16.4	56.6*	1.1	28.7	43.5	40.8	40.4	38.6	77.6*	78.3*	56.3*
O=C1c2ccccc2-c2onc3ccc(NCCCn4ccnc4)c1c23	x	0.2	x	10.7	13.0	7.3	x	x	x	x	x
c1ccc(-c2cnc(-c3ccccn3)nn2)cc1	16.0	61.3*	-1.4	20.4	41.0	60.3*	45.4	44.2	82.0*	77.3*	53.8*
Cc1cccc(CSc2nc(N)c(C#N)c(-c3cccs3)c2C#N)c1	-70.9	0.6	-8.6	-3.5	1.6	-2.1	x	x	x	x	x
SMILES	SENP8 block-1	SENP6 inh	SENP1 FRET inh	Platelet DG rel	SENP8 block-2	SENP7 inh	SENP8 confirm	SENP6 confirm	SENP7 conf	Casp3 SENP sel	Luc interf
O=C(Nc1ccc2ccccc2n1)c1ccccc1	19.0	87.6*	0.3	2.7	87.0*	93.3*	84.7*	84.9*	97.8*	89.3*	89.0*
O=C(COC(=O)c1cccc(NC(=O)c2ccco2)c1)c1ccc(Br)cc1	6.9	70.3*	0.4	-0.1	23.8	72.1*	8.3	60.6*	77.9*	36.7	32.8
Cc1ccccc1-c1nnc(SCc2ccc(F)cc2)o1	0.1	-14.3	-1.2	-0.6	-21.0	-8.9	x	x	x	x	x
NC(=O)C1CCN(C(=O)Cc2ccsc2)CC1	-4.1	-16.2	-2.6	-8.8	-6.1	0.6	x	x	x	x	x
Cc1cccnc1NC(=O)CCc1c[nH]c2ccccc12	11.0	-3.8	0.3	-31.5	9.0	6.5	x	x	x	x	x
OC1COC(OCC2OC(OCc3ccccc3)C(O)C(O)C2O)C(O)C1O (stereo not given)	1.5	-3.3	-4.2	0.1	5.5	0.6	x	x	x	x	x
CC1(C(=O)Nc2cccc3cccnc23)CCN1Cc1ccc(-c2ccccc2)o1 (stereo not given)	-26.0	x	-23.6	x	x	x	x	x	x	x	x
Cc1ccccc1C(=O)NNC(=O)c1ccc(F)cc1	20.8	5.3	1.0	-2.9	2.5	7.9	x	x	x	x	x

Bioassay records from PubChem BioAssay.
